Results from ChEMBL document CHEMBL1155265, “Design, synthesis and in vitro antibacterial/antifungal evaluation of novel 1-ethyl-6-fluoro-1,4-dihydro-4-oxo-7(1-piperazinyl)quinoline-3-carboxylic acid derivatives” (2009).

Key:
Assay type in all cases: functional
[1] = test system: Bacillus subtilis; assay: Antibacterial activity against Bacillus subtilis at 50 mg/L after 24 hrs by agar well diffusion method; conditions: read-out: DIZ
Outline: (§1)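 Bacteria plated as 0.8 mL of 24-h-old inoculum mixed into 60 mL sterile molten agar cooled to 45 °C, poured into three dishes. Wells bored with centres at least 24 mm apart. Test sample at 50 mg/L in DMSO added to wells. DMSO served as negative control and agricultural streptomycin sulfate as positive control. Read-out was inhibition zone diameter (mm).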

[2] = test system: Ralstonia solanacearum; assay: Antibacterial activity against Ralstonia solanacearum at 50 mg/L after 24 hrs by agar well diffusion method; conditions: read-out: DIZ
[3] = test system: Erwinia; assay: Antibacterial activity against Erwinia aroideae at 50 mg/L after 24 hrs by agar well diffusion method; conditions: read-out: DIZ; outline: as §1
[4] = test system: Rhizoctonia solani; assay: Antifungal activity against Rhizoctonia solani at 200 mg/L by plate growth rate method; conditions: read-out: GI
Outline: (§2)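 Compound dissolved in DMSO and mixed into molten PDA at 45 °C at 200 mg/L, then plates allowed to set. A 5 mm mycelial agar disc was placed at the centre. Plates were incubated at 28 °C in the dark until the untreated control covered the plate. Colony diameters were measured and growth inhibition calculated by Abbott's formula. Each compound was tested three times.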

[5] = test system: Fusarium graminearum; assay: Antifungal activity against Gibberella zeae at 200 mg/L by plate growth rate method; conditions: read-out: GI
Outline: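 Plate growth rate method: compound dissolved in DMSO, mixed into sterile PDA at 45 °C to 200 mg/L, plates poured. A 5 mm mycelium agar disc placed centrally; incubated at 28 °C in the dark until the untreated control covered the plate. Colony diameters measured; growth inhibition computed by Abbott's formula. Each compound tested three times.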

[6] = test system: Xanthomonas oryzae; assay: Antibacterial activity against Xanthomonas oryzae at 50 mg/L after 24 hrs by agar well diffusion method; conditions: read-out: DIZ
[7] = test system: Cytospora mali; assay: Antifungal activity against Valsa mali at 200 mg/L by plate growth rate method; conditions: read-out: GI; outline: as §2
[8] = test system: Xanthomonas axonopodis; assay: Antibacterial activity against Xanthomonas axonopodis at 50 mg/L after 24 hrs by agar well diffusion method; conditions: read-out: DIZ; outline: as §1

SMILES | zone of inhibition at 50 µg/mL [1] [mm] | zone of inhibition at 50 µg/mL [2] [mm] | zone of inhibition at 50 µg/mL [3] [mm] | inhibition of growth at 200 µg/mL [4] [%] | inhibition of growth at 200 µg/mL [5] [%] | zone of inhibition at 50 µg/mL [6] [mm] | inhibition of growth at 200 µg/mL [7] [%] | zone of inhibition at 50 µg/mL [8] [mm]
CCn1cc(C(=O)O)c(=O)c2cc(F)c(N3CCN(C(=O)Cc4cccc5ccccc45)CC3)cc21 | 13.2 | 0 | 10.4 | 5 | 12 | 9.35 | 0 | 9.99
CCn1cc(C(=O)O)c(=O)c2cc(F)c(N3CCN(C(=O)COc4ccccc4)CC3)cc21 | 17.3 | 4.89 | 13.8 | 30 | 17 | 15.3 | 8 | 15
CCn1cc(C(=O)O)c(=O)c2cc(F)c(N3CCN(C(=O)COc4ccc(C(C)(C)C)cc4)CC3)cc21 | 10.8 | 10.9 | 8.52 | 53 | 28 | 5.81 | 14 | 6.41
CCn1cc(C(=O)O)c(=O)c2cc(F)c(N3CCN(C(=O)c4ccccc4Cl)CC3)cc21 | 19 | 8.97 | 16 | 5 | 27 | 16.9 | 41 | 14.2
CCn1cc(C(=O)O)c(=O)c2cc(F)c(N3CCN(C(=O)c4cccnc4)CC3)cc21 | 8.74 | 1.06 | 9.19 | 12 | 11 | 7.94 | 17 | 6.58
CCn1cc(C(=O)O)c(=O)c2cc(F)c(N3CCN(C(=O)COc4ccccc4Cl)CC3)cc21 | 14.2 | 4.67 | 11.8 | 3 | 10 | 17.2 | 12 | 10.4
CCn1cc(C(=O)O)c(=O)c2cc(F)c(N3CCN(C(=O)/C=C/c4ccc(OC)cc4)CC3)cc21 | 8.91 | 0 | 8.02 | 94 | 1 | 5.35 | 5 | 6.83
